{"data": "Published values pooled from the literature", "observed": "cell growth or viability", "note": "Compare with care: the assays were run in different laboratories. pEC50: −log10 of the molar value."}
{"SMILES": "O=C(Nc1cccc(Br)c1)c1cccc(S(=O)(=O)N2CCCCCC2)c1", "cell line": "OCI-Ly1", "test": "ATP luminescence", "setting": "1 µM, 5 days", "endpoint": "viability", "value": "153%"}
{"SMILES": "CCCCCCCCCCCCCCCCCCOc1ccccc1CC(=O)OCC[N+]1(C)CCOCC1", "cell line": "HOP-92", "test": "SRB", "setting": "10 µM", "endpoint": "inhibition", "value": "55.8%"}
{"SMILES": "C[C@H](Nc1ccc2c(c1)OCCn1cc(N3C(=O)OC[C@H]3C(F)F)nc1-2)C(N)=O", "cell line": "ESS-1", "test": "ATP luminescence", "setting": "5 days", "endpoint": "pEC50", "value": 6.47}
{"SMILES": "Cc1n[nH]c2ccc3nc(-c4ccc(C(=O)NCCN(C)C)cc4F)c4c(c3c12)CCCCC4", "cell line": "K562", "test": "resazurin", "setting": "72 h", "endpoint": "GI50", "value": "2000 nM"}
{"SMILES": "O=C(Nc1ccc(C2CCCCC2)cc1)[C@H]1O[C@H](O[C@@H]2[C@@H](OCc3ccc4ccccc4c3)[C@H](O[C@H]3O[C@H](CNS(=O)(=O)O)[C@@H](OCc4ccc5ccccc5c4)C[C@H]3NS(=O)(=O)O)[C@@H](NS(=O)(=O)O)C[C@H]2NS(=O)(=O)O)[C@H](OCc2ccc3ccccc3c2)[C@@H](NS(=O)(=O)O)[C@@H]1OCc1ccc2ccccc2c1", "cell line": "4T1", "test": "CCK-8", "setting": "120 µM, 48 h", "endpoint": "viability", "value": "5 to 10%"}
{"SMILES": "COC(=O)CNC(=O)C(=O)OC", "cell line": "OCI-Ly1", "test": "ATP luminescence", "setting": "0.5 µM, 5 days", "endpoint": "viability", "value": "168%"}
{"SMILES": "CCCCCCCCCCCCCCCCCCOc1cccc(CC(=O)OCCC[N+](C)(C)C)c1", "cell line": "HOP-62", "test": "SRB", "setting": "10 µM", "endpoint": "inhibition", "value": "15.9%"}
{"SMILES": "NC(=O)c1ccc(-c2nc3ccc4[nH]ncc4c3c3c2CCCC3)cc1", "cell line": "K562", "test": "resazurin", "setting": "72 h", "endpoint": "GI50", "value": "7600 nM"}
{"SMILES": "CCCCCCCCCCCCCCCCCCOc1cccc(CC(=O)OCC[N+](CC)(CC)CC)c1", "cell line": "HOP-62", "test": "SRB", "setting": "10 µM", "endpoint": "inhibition", "value": "30.9%"}
{"SMILES": "O=C(CCCCCCSc1ccc2ccccc2c1)NO", "cell line": "OCI-Ly1", "test": "ATP luminescence", "setting": "0.1 µM, 5 days", "endpoint": "viability", "value": "194%"}
{"SMILES": "CCCCCCCCCCCCCCCCCCOc1ccccc1CC(=O)OCC[N+](CC)(CC)CC", "cell line": "HOP-62", "test": "SRB", "setting": "10 µM", "endpoint": "inhibition", "value": "59%"}
{"SMILES": "CN(C)CCNC(=O)c1ccc(-c2nc3ccc4[nH]ncc4c3c3c2CCCC3)cc1", "cell line": "K562", "test": "resazurin", "setting": "72 h", "endpoint": "GI50", "value": "1300 nM"}
{"SMILES": "O=C(Nc1ccc(Cl)cc1)C1CCCN(C(=O)c2cc(C(F)(F)F)cc(C(F)(F)F)c2)C1 (racemic)", "cell line": "OCI-Ly1", "test": "ATP luminescence", "setting": "0.1 µM, 5 days", "endpoint": "viability", "value": "191%"}
{"SMILES": "Cc1n[nH]c2ccc3nc(-c4ccc(C(=O)NCCN5CCCC5)cc4)c4c(c3c12)CCCC4", "cell line": "K562", "test": "resazurin", "setting": "72 h", "endpoint": "GI50", "value": "2300 nM"}
{"SMILES": "O=C(CCCCCCC(=O)Nc1ccccc1)NO", "cell line": "OCI-Ly1", "test": "ATP luminescence", "setting": "0.1 µM, 5 days", "endpoint": "viability", "value": "162%"}
